Calls of active or inactive are those of the source.
Key:
[1] = Neurotoxicity in CF-1 mouse at 300 mg/kg, ip measured after 0.5 hrs by rotarod test; assay type: toxicity, organism-based; settings: in vivo
Outline: (§1)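 Mice dosed i.p. were placed on a 1 in. knurled rod turning at 6 rpm. Toxicity was scored as failure to keep balance for at least 1 min, i.e. falling off three or more times. Results are reported as animals showing toxicity / animals tested at each time point.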

Mus musculus [2] = assay: Anticonvulsant activity in CF-1 mouse model of maximal electroshock-induced seizure assessed as suppression of tonic hind limb extension at 100 mg/kg, ip measured at 0.25 hrs post dose; assay type: functional, organism-based
Outline: (§2)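 Mice dosed i.p. and given maximal electroshock at 50 mA. Read-out is protection, reported as number protected / number tested at 0.25, 0.5, 1 and 4 h after dosing.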

Rattus norvegicus [3] = assay: Anticonvulsant activity in Sprague-Dawley rat model of maximal electroshock-induced seizure assessed as suppression of tonic hind limb extension at 30 mg/kg, po measured at 4 hrs post dose; assay type: functional, organism-based
Outline: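 Rats given 30 mg/kg p.o. and tested by maximal electroshock at 150 mA. Scored as number protected / number tested (4 per group) at 0.25, 0.5, 1, 2 and 4 h after dosing.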

[4] = Neurotoxicity in Sprague-Dawley rat at 300 mg/kg, ip measured after 0.5 hrs by rotarod test; assay type: toxicity, organism-based; settings: in vivo
Outline: (§3)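 Rat neurotoxicity after i.p. or p.o. dosing was scored as animals impaired / animals tested at each time point. For p.o. dosing, TD50 was obtained by probit analysis.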

Mus musculus [5] = assay: Anticonvulsant activity in CF-1 mouse model of maximal electroshock-induced seizure assessed as suppression of tonic hind limb extension at 110 mg/kg, ip measured at 0.5 hrs post dose; assay type: functional, organism-based; outline: as §2
Mus musculus [6] = assay: Anticonvulsant activity in CF-1 mouse model of maximal electroshock-induced seizure assessed as suppression of tonic hind limb extension at 110 mg/kg, ip measured at 0.25 hrs post dose; assay type: functional, organism-based; outline: as §2
Rattus norvegicus [7] = assay: Anticonvulsant activity in hippocampal kindling Sprague-Dawley rat model assessed as after discharge time at 100 mg/kg, ip administered as single dose measured after 15 mins; assay type: functional
Outline: (§4)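 Rats implanted with a hippocampal electrode and kindled with suprathreshold trains (200 µA, 10 s, 50 Hz) every 30 min for 6 h on alternate days until fully kindled. One week later they received a single i.p. dose. Seizure score (Racine scale) and afterdischarge duration were recorded at 0–135 min and compared with the control stimulus given 15 min before dosing; each animal served as its own control. Values are mean ± SEM.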

[8] = Neurotoxicity in Sprague-Dawley rat at 100 mg/kg, ip measured after 2 hrs by rotarod test; assay type: toxicity, organism-based; settings: in vivo, 2 h; outline: as §3
Rattus norvegicus [9] = assay: Anticonvulsant activity in hippocampal kindling Sprague-Dawley rat model assessed as after discharge time at 50 mg/kg, ip administered as single dose measured after 135 mins; assay type: functional; outline: as §4
[10] = Neurotoxicity in Sprague-Dawley rat at 300 mg/kg, ip measured after 0.25 hrs by rotarod test; assay type: toxicity, organism-based; settings: in vivo; outline: as §3
[11] = Protection index, ratio of TD50 for neurotoxicity in po dosed Sprague-Dawley rat to ED50 for anticonvulsant activity in Sprague-Dawley rat model of maximal electroshock-induced seizure; assay type: toxicity, organism-based; settings: in vivo, read-out: Ratio TD50/ED50
Outline: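 The rat p.o. protective index is TD50 (rotarod) / ED50 (MES, 150 mA). Both values were calculated by probit analysis.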

Rattus norvegicus [12] = assay: Anticonvulsant activity in hippocampal kindling Sprague-Dawley rat model assessed as after discharge time at 50 mg/kg, ip administered as single dose measured after 15 mins; assay type: functional; outline: as §4
[13] = Neurotoxicity in po dosed Sprague-Dawley rat by rotarod test; assay type: toxicity, organism-based; settings: in vivo; outline: as §3
Astrocyte [14] = assay: Cytotoxicity against mouse astrocytes at 10 to 200 uM after 24 hrs by MTT assay; assay type: cell-based
Outline: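 Mouse astrocyte line (CRL-2541) grown in DMEM with 10% FBS at 37 °C, 5% CO2. Seeded at 1×10^4 per well in 1% FBS medium, treated with 10–200 µM for 24 h against vehicle controls. MTT reagent added for 4 h at 37 °C, crystals dissolved, absorbance read at 570 nm.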

Rattus norvegicus [15] = assay: Anticonvulsant activity in hippocampal kindling Sprague-Dawley rat model assessed as decrease of seizure score at 100 mg/kg, ip administered as single dose measured up to 135 mins; assay type: functional, organism-based; outline: as §4
Rattus norvegicus [16] = assay: Anticonvulsant activity in hippocampal kindling Sprague-Dawley rat model assessed as after discharge time at 50 mg/kg, ip administered as single dose measured after 105 mins; assay type: functional; outline: as §4
Rattus norvegicus [17] = assay: Anticonvulsant activity in hippocampal kindling Sprague-Dawley rat model assessed as after discharge time at 100 mg/kg, ip administered as single dose measured after 135 mins; assay type: functional; outline: as §4
Rattus norvegicus [18] = assay: Anticonvulsant activity in hippocampal kindling Sprague-Dawley rat model assessed as after discharge time at 100 mg/kg, ip administered as single dose measured after 105 mins; assay type: functional; outline: as §4
[19] = Neurotoxicity in Sprague-Dawley rat at 30 mg/kg, ip measured after 1 hr by rotarod test; assay type: toxicity, organism-based; settings: in vivo; outline: as §3
[20] = Neurotoxicity in Sprague-Dawley rat at 300 mg/kg, ip measured after 1 hr by rotarod test; assay type: toxicity, organism-based; settings: in vivo; outline: as §3
Rattus norvegicus [21] = assay: Anticonvulsant activity in hippocampal kindling Sprague-Dawley rat model assessed as after discharge time at 50 mg/kg, ip administered as single dose measured immediately; assay type: functional; outline: as §4
Mus musculus [22] = assay: Anticonvulsant activity in ip dosed CF-1 mouse model of maximal electroshock-induced seizure assessed as time required for suppression of tonic hind limb extension; assay type: functional
Rattus norvegicus [23] = assay: Anticonvulsant activity in hippocampal kindling Sprague-Dawley rat model assessed as after discharge time at 50 mg/kg, ip administered as single dose measured after 45 mins; assay type: functional; outline: as §4
[24] = Neurotoxicity in Sprague-Dawley rat at 100 mg/kg, ip measured after 4 hrs by rotarod test; assay type: toxicity, organism-based; settings: in vivo; outline: as §3
[25] = Neurotoxicity in Sprague-Dawley rat at 30 mg/kg, ip measured after 0.5 hrs by rotarod test; assay type: toxicity, organism-based; settings: in vivo; outline: as §3
[26] = Neurotoxicity in CF-1 mouse at 220 mg/kg, ip measured after 4 hrs by rotarod test; assay type: toxicity, organism-based; settings: in vivo; outline: as §1
Astrocyte [27] = assay: Cytotoxicity against mouse astrocytes at 10 to 200 uM after 24 hrs by neutral red staining based microscopic analysis; assay type: cell-based
Outline: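 Mouse astrocyte line seeded at 1×10^4 per well, treated 24 h later with 10–200 µM for 24 h. Medium then replaced with neutral red (4 µg ml⁻¹) in EMEM with 5% FBS for 3 h. Cells washed, dye extracted in ethanol/water/acetic acid, A540 read. Cytotoxicity (%) = (1 − sample A540/control A540) × 100.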

[28] = Neurotoxicity in CF-1 mouse at 220 mg/kg, ip measured after 0.25 hrs by rotarod test; assay type: toxicity, organism-based; settings: in vivo; outline: as §1
Rattus norvegicus [29] = assay: Anticonvulsant activity in hippocampal kindling Sprague-Dawley rat model assessed as after discharge time at 100 mg/kg, ip administered as single dose measured after 75 mins; assay type: functional; outline: as §4
[30] = Neurotoxicity in CF-1 mouse at 100 mg/kg, ip measured after 0.25 hrs by rotarod test; assay type: toxicity, organism-based; settings: in vivo; outline: as §1
Rattus norvegicus [31] = assay: Anticonvulsant activity in hippocampal kindling Sprague-Dawley rat model assessed as after discharge time at 100 mg/kg, ip administered as single dose measured after 45 mins; assay type: functional; outline: as §4
[32] = Neurotoxicity in CF-1 mouse at 220 mg/kg, ip measured after 1 hr by rotarod test; assay type: toxicity, organism-based; settings: in vivo; outline: as §1
[33] = Neurotoxicity in Sprague-Dawley rat at 300 mg/kg, ip measured after 2 hrs by rotarod test; assay type: toxicity, organism-based; settings: in vivo; outline: as §3

Structure (SMILES): CCC(O)CNC(=O)COc1c(C)cccc1C (stereo not drawn)
- Activity [1]: Toxic
- Activity (Mus musculus [2]): Active
- Activity (Rattus norvegicus [3]): inactive

Structure (SMILES): Cc1cccc(C)c1OCC(=O)N[C@H](C)CO
- Activity [4]: Toxic
- Activity (Mus musculus [5]): inactive
- Activity (Mus musculus [6]): Active
- Time (Rattus norvegicus [7]): 48 s
- Activity [8]: Non-Toxic
- Time (Rattus norvegicus [9]): 72 s
- Activity [10]: Toxic
- selectivity ratio [11]: > 41.6
- Time (Rattus norvegicus [12]): 71 s
- TD50 [13]: > 500 mg/kg
- Activity (Astrocyte [14]): Non-Toxic
- Activity (Rattus norvegicus [15]): Active
- Time (Rattus norvegicus [16]): 77 s
- Time (Rattus norvegicus [17]): 76 s
- Time (Rattus norvegicus [18]): 77 s
- Activity [19]: Non-Toxic
- Activity [20]: Toxic
- Time (Rattus norvegicus [21]): 72 s
- Time (Mus musculus [22]): 0.25 h
- Time (Rattus norvegicus [23]): 73 s
- Activity [24]: Non-Toxic
- Activity [25]: Non-Toxic
- Activity [26]: Non-Toxic
- Activity (Astrocyte [27]): Non-Toxic
- Activity [28]: Toxic
- Time (Rattus norvegicus [29]): 80 s
- Activity [30]: Non-Toxic
- Time (Rattus norvegicus [31]): 86 s
- Activity [32]: Non-Toxic
- Activity [33]: Toxic
